Source: ChEMBL document CHEMBL1138301, “N-(2-Amino-phenyl)-4-(heteroarylmethyl)-benzamides as new histone deacetylase inhibitors” (Bioorg Med Chem Lett, 2007)
The source made the active and inactive calls. The calls are words filed in the database; no cut-off is given here.

Tests used:
Histone deacetylase 1 = Histone deacetylase 1 (Homo sapiens, UniProt Q13547); assay: Inhibition of human recombinant HDAC1 expressed in insect Sf9 cells
Summary of the method: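 FLAG-tagged recombinant HDAC1 expressed in Sf9 cells, purified by anti-FLAG affinity resin and size-exclusion chromatography. Substrate BocLys(acetyl)AMC. Deacetylated product detected fluorometrically after trypsin release of AMC (excitation 360 nm). IC50 determined.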

HCT-116 [1] = assay: Cell cycle arrest in HCT116 cells by accumulation at G2/M phase; type: functional, cell-based; details: Homo sapiens
DU-145 = assay: Antitumor activity against DU145 xenografted nude mouse assessed as tumor growth inhibition at 80 mg/kg, po after 14 days; type: functional, Homo sapiens; details: DU-145, 336 h
Summary of the method: (§1)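 Human tumour xenografts (A549 non-small cell lung, DU145 prostate, HCT116 colon) grown in nude mice, 6 animals per group. Dosing once daily for 14 days, intraperitoneal or oral. Read-out is % tumour growth inhibition versus vehicle-treated control animals.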

A549 = assay: Antitumor activity against A549 xenografted nude mouse assessed as tumor growth inhibition at 80 mg/kg, po after 14 days; type: functional, Homo sapiens; details: A549, 336 h; summary of the method: as §1
T-24 [2] = assay: Induction of histone H4 acetylation in human T24 cells after 16 hrs by immunoblot relative to MS-275; type: functional, cell-based; details: T-24, 16 h
Summary of the method: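 T24 cells exposed to 0, 1, 5 and 25 µM for 16 h, then harvested. Histones acid-extracted, run on SDS–PAGE and immunoblotted with antibodies to H4 and to acetylated H4. Relative effective concentration expressed against MS-275 at 1 µM.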

HCT-116 [3] = assay: Apoptosis in human HCT116 cells; type: functional, cell-based
HMEC = assay: Antiproliferative activity against human HMEC cells by MTT assay; type: cell-based
Summary of the method: (§2)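 MTT read-out of cell proliferation/cytotoxicity in human colon cancer HCT116 cells and in normal human mammary epithelial cells (HMEC); IC50 derived.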

T-24 [4] = assay: Induction of p21WAF1/Cip1 expression in human T24 cells […] after 16 hrs by Western blot analysis relative to MS-275; type: functional, cell-based; details: T-24, 16 h
Summary of the method: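 T24 cells exposed to 0, 1, 5 and 25 µM or DMSO alone for 16 h. Whole-cell lysates analysed by Western blot with p21WAF1/Cip1 antibody. Relative effective concentration expressed against MS-275 at 1 µM.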

[5] = Oral bioavailability in Sprague-Dawley rat at 5.0 mg/kg, po; type: ADME, organism-based; details: in vivo
Summary of the method: (§3)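 Pharmacokinetics with single dosing at 2.5 mg/kg iv or 5.0 mg/kg po. Vehicles were acidified saline or acidified saline/PEG400. Half-life and oral availability were determined.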

[6] = Half life in Sprague-Dawley rat at 2.5 mg/kg, iv; type: ADME, organism-based; set-up: dose 2.5 mg/kg, route intravenous; details: in vivo; summary of the method: as §3
HCT-116 [7] = assay: Antiproliferative activity against human HCT116 cells by MTT assay; type: functional, cell-based; summary of the method: as §2
HCT-116 [8] = assay: Antitumor activity against HCT116 xenografted nude mouse assessed as tumor growth inhibition at 40 mg/kg, ip after 14 days; type: functional, Homo sapiens; details: HCT-116, ip, 336 h, route intraperitoneal; summary of the method: as §1
HCT-116 [9] = assay: Antitumor activity against HCT116 xenografted nude mouse assessed as tumor growth inhibition at 20 mg/kg, ip after 14 days; type: functional, Homo sapiens; details: HCT-116, ip, 336 h, route intraperitoneal; summary of the method: as §1

Histone deacetylase 1, sequence (Q13547 whole entry): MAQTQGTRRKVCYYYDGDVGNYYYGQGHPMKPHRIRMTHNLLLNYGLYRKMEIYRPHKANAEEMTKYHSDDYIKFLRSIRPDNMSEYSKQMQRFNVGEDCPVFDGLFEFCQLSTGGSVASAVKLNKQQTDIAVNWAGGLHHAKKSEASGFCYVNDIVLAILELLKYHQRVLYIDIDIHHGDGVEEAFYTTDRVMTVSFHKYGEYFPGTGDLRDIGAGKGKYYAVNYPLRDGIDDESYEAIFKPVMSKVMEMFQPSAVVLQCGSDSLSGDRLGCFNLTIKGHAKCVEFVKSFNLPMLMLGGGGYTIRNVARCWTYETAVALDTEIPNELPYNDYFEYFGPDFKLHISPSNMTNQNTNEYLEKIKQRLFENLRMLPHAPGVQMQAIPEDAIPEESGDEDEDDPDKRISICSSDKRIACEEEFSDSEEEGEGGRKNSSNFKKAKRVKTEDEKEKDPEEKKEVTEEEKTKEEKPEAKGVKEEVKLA

Row | SMILES | IC50 (Histone deacetylase 1) | Activity (HCT-116 [1]) | inhibition in vivo at 80 mg/kg (DU-145) | inhibition in vivo at 80 mg/kg (A549) | EC50 (T-24 [2]) | Activity (HCT-116 [3]) | IC50 (HMEC) | EC50 (T-24 [4]) | bioavailability [5] | half-life [6] | IC50 (HCT-116 [7]) | inhibition in vivo at 40 mg/kg (HCT-116 [8]) | inhibition in vivo at 20 mg/kg (HCT-116 [9])
1 | Nc1ccccc1NC(=O)c1ccc(Cn2cnc3ccsc3c2=O)cc1 | 200 nM | Active | 45% | 42% | 1000 nM | Active | > 50000 nM | 1000 nM | 47% | 1.4 h | 700 nM |  | 
2 | Nc1ccccc1NC(=O)c1ccc(CC2Cc3ccccc3C2=O)cc1 (configuration not stated) | 100 nM | Active |  |  | < 1000 nM | Active | 8000 nM | 2000 nM |  |  | 600 nM |  | 
3 | CN(C)CCn1c(=O)n(Cc2ccc(C(=O)Nc3ccccc3N)cc2)c(=O)c2ccccc21 | 300 nM | Active |  |  | 1000 nM | Active | > 25000 nM | 1000 nM | 38% | 2.1 h | 1000 nM |  | 
4 | Cn1c(=O)n(Cc2ccc(C(=O)Nc3ccccc3N)cc2)c(=O)c2ccccc21 | 100 nM | Active |  |  | 1000 nM | Active | > 42000 nM | 1000 nM |  |  | 700 nM |  | 
5 | Nc1ccccc1NC(=O)c1ccc(Cn2c(=O)[nH]c3ccccc3c2=O)cc1 | 60 nM | Active |  |  | 1000 nM | Active | 18000 nM | 2000 nM |  |  | 800 nM | 59% | 51%
6 | Nc1ccccc1NC(=O)c1ccc(Cn2c(=O)c3ccccc3n(CCN3CCOCC3)c2=O)cc1 | 400 nM | Active |  |  | 3000 nM | Active | > 25000 nM | 5000 nM |  |  | 1000 nM |  | 
7 | Nc1ccccc1NC(=O)c1ccc(CC2COc3ccccc3C2=O)cc1 (configuration not stated) | 90 nM | Active |  |  | 2000 nM | Active | 6000 nM | 1000 nM |  |  | 900 nM |  | 
8 | Nc1ccccc1NC(=O)c1ccc(Cn2c(=O)oc3ccccc3c2=O)cc1 | 100 nM | Active |  |  | 1000 nM | Active | 21000 nM | 2000 nM |  |  | 300 nM |  | 
9 | Nc1ccccc1NC(=O)c1ccc(Cn2c(=O)[nH]c3ccsc3c2=O)cc1 | 60 nM | Active | 67% | 55% | 1000 nM | Active | 29000 nM | 1000 nM | 47% | 1.3 h | 400 nM | 61% | 
10 | CCn1c(=O)n(Cc2ccc(C(=O)Nc3ccccc3N)cc2)c(=O)c2ccccc21 | 200 nM | Active |  |  | 1000 nM | Active | 25000 nM | 600 nM |  |  | 400 nM |  | 
11 | CCn1c(=O)n(Cc2ccc(C(=O)Nc3ccccc3N)cc2)c(=O)c2sccc21 | 300 nM | Active |  |  | 1000 nM | Active | > 50000 nM | 3000 nM | 64% | 1.2 h | 800 nM |  | 
12 | Nc1ccccc1NC(=O)c1ccc(Cc2coc3ccccc3c2=O)cc1 | 30 nM | Active |  |  | 1000 nM | Active | 9000 nM | 1000 nM |  |  | 300 nM |  | 
13 | Nc1ccccc1NC(=O)c1ccc(CC2COc3ccccc3C2)cc1 (configuration not stated) | 1000 nM | Active |  |  | 3000 nM | Active | 23000 nM | 3000 nM |  |  | 2000 nM |  | 
14 | Nc1ccccc1NC(=O)c1ccc(Cn2cnc3ccccc3c2=O)cc1 | 100 nM | Active |  |  | < 1000 nM | Active | 28000 nM | 1000 nM |  |  | 400 nM |  | 
15 | Nc1ccccc1NC(=O)c1ccc(Cn2nnc3ccccc3c2=O)cc1 | 200 nM | Active |  |  | 1000 nM | Active | 17000 nM | 1000 nM |  |  | 600 nM |  | 
16 | Nc1ccccc1NC(=O)c1ccc(CN2Cc3ccccc3C2=O)cc1 | 100 nM | Active |  |  | 1000 nM | Active | 37000 nM | 2000 nM | 34% | 0.6 h | 500 nM |  | 
17 | Cc1nc2ccccc2c(=O)n1Cc1ccc(C(=O)Nc2ccccc2N)cc1 | 80 nM | Active |  |  | 1000 nM | Active | > 50000 nM | 2000 nM | 16% | 0.9 h | 600 nM |  | 
18 | Nc1ccccc1NC(=O)c1ccc(CN2C(=O)c3ccccc3C2=O)cc1 | 200 nM | Active |  |  | 5000 nM | Active | > 50000 nM | 3000 nM |  |  | 5000 nM |  | 
19 | COc1ccc(Cn2c(=O)n(Cc3ccc(C(=O)Nc4ccccc4N)cc3)c(=O)c3ccccc32)cc1 | 100 nM | Active |  |  | 1000 nM | Active | > 25000 nM | 3000 nM |  |  | 800 nM |  | 
